Experimental data collected from several papers.
Lines come from different studies, so protocols differ.
FLT3: Receptor-type tyrosine-protein kinase FLT3 (FLT3, Homo sapiens, UniProt P36888)
FLT3 N841I: Receptor-type tyrosine-protein kinase FLT3 (FLT3, Homo sapiens, UniProt P36888, N841I)

| SMILES | target | read-out | action | technique | concentration | endpoint | value |
| --- | --- | --- | --- | --- | --- | --- | --- |
| C#Cc1n[nH]c2c(-c3cn([C@@H](C)c4ccccc4)c(=O)[nH]c3=O)cc(F)cc12 | FLT3 | enzyme activity | inhibitor |  | 0.1 µM | inhibition | 4.9% |
| Cn1cncc1[C@@](O)(COc1ccc(C#N)cc1-c1ccc(OC(F)(F)F)cc1)c1ccc(C#N)cc1 | Receptor-type tyrosine-protein kinase FLT3 (FLT3, Homo sapiens, UniProt P36888, ITD) | cell-free assay |  | competition with immobilised ligand | 1 µM | remaining binding | 89% |
| O=c1[nH]c2ccccc2n1C1CCN(Cc2ccc(-c3[nH]c4cc5ncnc5cc4nc3-c3ccccc3)cc2)CC1 | FLT3 | cell-free assay |  |  | 0.5 µM | remaining signal | 94.6% |
| N#CC1(c2ccccn2)CCN(Cc2cc(C(=O)O)c(=O)n3ccccc23)CC1 | Receptor-type tyrosine-protein kinase FLT3 (FLT3, Homo sapiens, UniProt P36888, F691L/ITD) | cell-free assay |  | competition with immobilised ligand | 1 µM | remaining binding | 100% |
| Cc1nn(C)cc1-c1nc2c(N3CCN(Cc4ccc(Cl)cc4)CC3)c(Cl)cnc2[nH]1 | FLT3 N841I | binding |  | competition with immobilised ligand | 1 µM | remaining binding | 0% |
| CC(C)(C)c1cc(C=C(C#N)C#N)cc(Br)c1O | FLT3 | enzyme activity | inhibitor |  | 0.5 µM | remaining activity | 102% |
| Cn1cc(-c2cccc(N3CCc4c(sc5c4CC(C)(C)C5)C3=O)c2CO)cc(Nc2ccncn2)c1=O | FLT3 | enzyme activity | inhibitor |  | 1 µM | inhibition | -6% |
| Nc1ncc(-c2nc(N3CCOCC3)nc(N3CCOCC3)n2)c(C(F)F)n1 | FLT3 N841I | binding |  | competition with immobilised ligand | 10 µM | remaining binding | 46% |
| Cn1cc(-c2cc(F)cc(N3CCn4c(cc5c4CCCC5)C3=O)c2CO)cc(Nc2ccc(N3CCN(C4COC4)CC3)cn2)c1=O | FLT3 | enzyme activity | inhibitor |  | 0.1 µM | inhibition | 12% |
| C#Cc1n[nH]c2c(-c3cn(C(C)c4ccccn4)c(=O)[nH]c3=O)cc(F)cc12 (centres unmarked) | FLT3 | enzyme activity | inhibitor |  | 1 µM | inhibition | 8% |
| COc1ncccc1-c1cnn2ccc(N3CCN(C(=O)OC(C)C)CC3)nc12 | FLT3 | binding |  | competition with immobilised ligand | 1 µM | remaining binding | 100% |
